Assay results taken from ChEMBL document CHEMBL4689842, “EUbOPEN Chemogenomics Library wave 1” (2021).
“And” between values parts separate entries of the source, which are not always exact repeats. Equal values may be shown once.

Tested on: Fibroblast
Test: Multiplex assay against human fibroblast
Format: toxicity, cell-based
Summary of the method: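 Values for tubulin, mitochondrial-mass and membrane-permeability phenotypes are per cents of cells with healthy nuclei. These cells were identified by CellPathfinder machine-learning gating of live cells that had been stained at seeding with Hoechst33342, BioTracker Green Microtubule Cytoskeleton Dye, MitoTracker Red and Annexin V Alexa Fluor 680 and imaged on a CQ1 microscope at 37°C and 5% CO2 after compound addition. The gating first set Hoechst high-intensity objects apart from normal cells, then split normal cells into healthy, pyknosed or fragmented nuclei, and pyknosed cells into mitotic or apoptotic.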

[1] = 12 h, 1 µM, compound concentration 1 uM, replicate 1
[2] = 12 h, 1 µM, compound concentration 1 uM, replicate 2
[3] = 12 h, 10 µM, compound concentration 10 uM, replicate 1
[4] = 12 h, 10 µM, compound concentration 10 uM, replicate 2
[5] = 24 h, 1 µM, compound concentration 1 uM, replicate 1
[6] = 24 h, 1 µM, compound concentration 1 uM, replicate 2
[7] = 24 h, 10 µM, compound concentration 10 uM, replicate 1
[8] = 24 h, 10 µM, compound concentration 10 uM, replicate 2
[9] = 48 h, 1 µM, compound concentration 1 uM, replicate 1
[10] = 48 h, 1 µM, compound concentration 1 uM, replicate 2
[11] = 48 h, 10 µM, compound concentration 10 uM, replicate 1
[12] = 48 h, 10 µM, compound concentration 10 uM, replicate 2

With `CNCc1ccc(-c2cc(-c3nc(-c4ccc(S(=O)(=O)C(C)C)cc4)cnc3N)on2)cc1` [BERZOSERTIB] the “Population Apoptotic (%)” value [1] was 45% and 78%, the “Population Fragmented Nuclei (%)” value [1] was 22% and 31% and the “Population Hoechst High Intensity Objects (%)” value [1] was 63% and 99%. For the same molecule, the “Population Membrane Permeable-Phenotype (%)” value [1] was 1%, the “Population Mitochondria Different-Phenotype (%)” value [1] was 0% and the “Population Mitotic Cells (%)” value [1] was 54% and 21%. The “Population Pyknosed Nuclei (%)” value [1] was 54% and 63%, the “Population Apoptotic (%)” value [2] was 47% and 100% and the “Population Fragmented Nuclei (%)” value [2] was 47% and 96%. For the same molecule, the “Population Hoechst High Intensity Objects (%)” value [2] was 68% and 95%, the “Population Membrane Permeable-Phenotype (%)” value [2] was 14% and 0% and the “Population Mitochondria Different-Phenotype (%)” value [2] was 4%. For the same molecule, the “Population Tubulin-Different-Phenotype (%)” value [2] was 0%, the “Population Apoptotic (%)” value [3] was 51% and 76% and the “Population Fragmented Nuclei (%)” value [3] was 24% and 41%. For the same molecule, the “Population Healthy Nuclei (%)” value [3] was 21%, the “Population Hoechst High Intensity Objects (%)” value [3] was 64% and 99% and the “Population Membrane Permeable-Phenotype (%)” value [3] was 5%. The “Population Mitochondria Different-Phenotype (%)” value [3] was 1%, the “Population Mitotic Cells (%)” value [3] was 48% and 23% and the “Population Pyknosed Nuclei (%)” value [3] was 54%. For the same molecule, the “Population Tubulin-Different-Phenotype (%)” value [3] was 8%, the “Total Cell Count” value [3] was 976 and 2548 and the “Population Apoptotic (%)” value [4] was 48% and 100%. The “Population Fragmented Nuclei (%)” value [4] was 54% and 93%, the “Population Hoechst High Intensity Objects (%)” value [4] was 69% and 96% and the “Population Membrane Permeable-Phenotype (%)” value [4] was 12% and 0%. For the same molecule, the “Population Mitochondria Different-Phenotype (%)” value [4] was 6% and 0%, the “Population Tubulin-Different-Phenotype (%)” value [4] was 3% and 0% and the “Population Fragmented Nuclei (%)” value [5] was 66% and 26%. For the same molecule, the “Population Hoechst High Intensity Objects (%)” value [5] was 99% and 67%, the “Population Membrane Permeable-Phenotype (%)” value [5] was 0% and 1% and the “Population Mitochondria Different-Phenotype (%)” value [5] was 0%. The “Population Mitotic Cells (%)” value [5] was 100% and 57%, the “Population Pyknosed Nuclei (%)” value [5] was 33% and 40% and the “Population Tubulin-Different-Phenotype (%)” value [5] was 0%. The “Population Apoptotic (%)” value [6] was 37% and 100%, the “Population Fragmented Nuclei (%)” value [6] was 53% and 94% and the “Population Hoechst High Intensity Objects (%)” value [6] was 69% and 96%. For the same molecule, the “Population Membrane Permeable-Phenotype (%)” value [6] was 25%, the “Population Mitochondria Different-Phenotype (%)” value [6] was 12% and the “Population Fragmented Nuclei (%)” value [7] was 0% and 19%. The “Population Hoechst High Intensity Objects (%)” value [7] was 100% and 68%, the “Population Membrane Permeable-Phenotype (%)” value [7] was 0% and 8% and the “Population Mitochondria Different-Phenotype (%)” value [7] was 0%. For the same molecule, the “Population Tubulin-Different-Phenotype (%)” value [7] was 0%, the “Population Apoptotic (%)” value [8] was 54% and the “Population Fragmented Nuclei (%)” value [8] was 93% and 42%. The “Population Hoechst High Intensity Objects (%)” value [8] was 97% and 74%, the “Population Mitochondria Different-Phenotype (%)” value [8] was 7% and the “Population Mitotic Cells (%)” value [8] was 45%. For the same molecule, the “Population Pyknosed Nuclei (%)” value [8] was 33% and the “Population Tubulin-Different-Phenotype (%)” value [8] was 11%.

For `Cc1[nH]c(/C=C2\C(=O)Nc3ccc(S(=O)(=O)N(C)c4cccc(Cl)c4)cc32)c(C)c1C(=O)N1CCN(C)CC1`, the “Population Apoptotic (%)” value [1] was 64%, the “Population Fragmented Nuclei (%)” value [1] was 25% and the “Population Healthy Nuclei (%)” value [1] was 51%. For the same molecule, the “Population Hoechst High Intensity Objects (%)” value [1] was 8%, the “Population Membrane Permeable-Phenotype (%)” value [1] was 40% and the “Population Mitochondria Different-Phenotype (%)” value [1] was 6%. For the same molecule, the “Population Mitotic Cells (%)” value [1] was 35%, the “Population Normal (%)” value [1] was 91% and the “Population Pyknosed Nuclei (%)” value [1] was 22%. For the same molecule, the “Population Tubulin-Different-Phenotype (%)” value [1] was 43%, the “Total Cell Count” value [1] was 68 and the “Population Apoptotic (%)” value [2] was 100%. For the same molecule, the “Population Fragmented Nuclei (%)” value [2] was 16%, the “Population Healthy Nuclei (%)” value [2] was 77% and the “Population Hoechst High Intensity Objects (%)” value [2] was 12%. The “Population Membrane Permeable-Phenotype (%)” value [2] was 12%, the “Population Mitochondria Different-Phenotype (%)” value [2] was 42% and the “Population Mitotic Cells (%)” value [2] was 0%. The “Population Normal (%)” value [2] was 87%, the “Population Pyknosed Nuclei (%)” value [2] was 6% and the “Population Tubulin-Different-Phenotype (%)” value [2] was 68%. For the same molecule, the “Total Cell Count” value [2] was 90, the “Population Apoptotic (%)” value [3] was 61% and the “Population Fragmented Nuclei (%)” value [3] was 20%. The “Population Healthy Nuclei (%)” value [3] was 61%, the “Population Hoechst High Intensity Objects (%)” value [3] was 5% and the “Population Membrane Permeable-Phenotype (%)” value [3] was 59%. The “Population Mitochondria Different-Phenotype (%)” value [3] was 13%, the “Population Mitotic Cells (%)” value [3] was 38% and the “Population Normal (%)” value [3] was 94%. The “Population Pyknosed Nuclei (%)” value [3] was 18%, the “Population Tubulin-Different-Phenotype (%)” value [3] was 93% and the “Total Cell Count” value [3] was 76. For the same molecule, the “Population Apoptotic (%)” value [4] was 25%, the “Population Fragmented Nuclei (%)” value [4] was 10% and the “Population Healthy Nuclei (%)” value [4] was 74%. The “Population Hoechst High Intensity Objects (%)” value [4] was 12%, the “Population Membrane Permeable-Phenotype (%)” value [4] was 40% and the “Population Mitochondria Different-Phenotype (%)” value [4] was 97%. The “Population Mitotic Cells (%)” value [4] was 75%, the “Population Normal (%)” value [4] was 87% and the “Population Pyknosed Nuclei (%)” value [4] was 16%. For the same molecule, the “Population Tubulin-Different-Phenotype (%)” value [4] was 100%, the “Total Cell Count” value [4] was 70 and the “Population Apoptotic (%)” value [5] was 53%. For the same molecule, the “Population Fragmented Nuclei (%)” value [5] was 22%, the “Population Healthy Nuclei (%)” value [5] was 56% and the “Population Hoechst High Intensity Objects (%)” value [5] was 3%. For the same molecule, the “Population Membrane Permeable-Phenotype (%)” value [5] was 28%, the “Population Mitochondria Different-Phenotype (%)” value [5] was 14% and the “Population Mitotic Cells (%)” value [5] was 46%. For the same molecule, the “Population Normal (%)” value [5] was 96%, the “Population Pyknosed Nuclei (%)” value [5] was 20% and the “Population Tubulin-Different-Phenotype (%)” value [5] was 62%. The “Total Cell Count” value [5] was 64, the “Population Apoptotic (%)” value [6] was 100% and the “Population Fragmented Nuclei (%)” value [6] was 18%. The “Population Healthy Nuclei (%)” value [6] was 72%, the “Population Hoechst High Intensity Objects (%)” value [6] was 8% and the “Population Membrane Permeable-Phenotype (%)” value [6] was 10%. The “Population Mitochondria Different-Phenotype (%)” value [6] was 40%, the “Population Mitotic Cells (%)” value [6] was 0% and the “Population Normal (%)” value [6] was 91%. The “Population Pyknosed Nuclei (%)” value [6] was 9%, the “Population Tubulin-Different-Phenotype (%)” value [6] was 55% and the “Total Cell Count” value [6] was 65. The “Population Apoptotic (%)” value [7] was 77%, the “Population Fragmented Nuclei (%)” value [7] was 41% and the “Population Healthy Nuclei (%)” value [7] was 46%. For the same molecule, the “Population Hoechst High Intensity Objects (%)” value [7] was 7%, the “Population Membrane Permeable-Phenotype (%)” value [7] was 38% and the “Population Mitochondria Different-Phenotype (%)” value [7] was 50%. For the same molecule, the “Population Mitotic Cells (%)” value [7] was 22%, the “Population Normal (%)” value [7] was 92% and the “Population Pyknosed Nuclei (%)” value [7] was 12%. For the same molecule, the “Population Tubulin-Different-Phenotype (%)” value [7] was 97%, the “Total Cell Count” value [7] was 79 and the “Population Apoptotic (%)” value [8] was 100%. The “Population Fragmented Nuclei (%)” value [8] was 17%, the “Population Healthy Nuclei (%)” value [8] was 73% and the “Population Hoechst High Intensity Objects (%)” value [8] was 8%. The “Population Membrane Permeable-Phenotype (%)” value [8] was 84%, the “Population Mitochondria Different-Phenotype (%)” value [8] was 100% and the “Population Mitotic Cells (%)” value [8] was 0%. The “Population Normal (%)” value [8] was 91%, the “Population Pyknosed Nuclei (%)” value [8] was 9% and the “Population Tubulin-Different-Phenotype (%)” value [8] was 100%. For the same molecule, the “Total Cell Count” value [8] was 71, the “Population Apoptotic (%)” value [9] was 61% and the “Population Fragmented Nuclei (%)” value [9] was 30%. The “Population Healthy Nuclei (%)” value [9] was 48%, the “Population Hoechst High Intensity Objects (%)” value [9] was 11% and the “Population Membrane Permeable-Phenotype (%)” value [9] was 17%. The “Population Mitochondria Different-Phenotype (%)” value [9] was 13%, the “Population Mitotic Cells (%)” value [9] was 38% and the “Population Normal (%)” value [9] was 88%. The “Population Pyknosed Nuclei (%)” value [9] was 21%, the “Population Tubulin-Different-Phenotype (%)” value [9] was 65% and the “Total Cell Count” value [9] was 68. The “Population Apoptotic (%)” value [10] was 50%, the “Population Fragmented Nuclei (%)” value [10] was 16% and the “Population Healthy Nuclei (%)” value [10] was 80%. For the same molecule, the “Population Hoechst High Intensity Objects (%)” value [10] was 17%, the “Population Membrane Permeable-Phenotype (%)” value [10] was 27% and the “Population Mitochondria Different-Phenotype (%)” value [10] was 15%. The “Population Mitotic Cells (%)” value [10] was 50%, the “Population Normal (%)” value [10] was 82% and the “Population Pyknosed Nuclei (%)” value [10] was 2%. For the same molecule, the “Population Tubulin-Different-Phenotype (%)” value [10] was 81%, the “Total Cell Count” value [10] was 88 and the “Population Apoptotic (%)” value [11] was 66%. The “Population Fragmented Nuclei (%)” value [11] was 40%, the “Population Healthy Nuclei (%)” value [11] was 37% and the “Population Hoechst High Intensity Objects (%)” value [11] was 11%. The “Population Membrane Permeable-Phenotype (%)” value [11] was 16%, the “Population Mitochondria Different-Phenotype (%)” value [11] was 76% and the “Population Mitotic Cells (%)” value [11] was 33%. The “Population Normal (%)” value [11] was 88%, the “Population Pyknosed Nuclei (%)” value [11] was 22% and the “Population Tubulin-Different-Phenotype (%)” value [11] was 100%. For the same molecule, the “Total Cell Count” value [11] was 76, the “Population Apoptotic (%)” value [12] was 50% and the “Population Fragmented Nuclei (%)” value [12] was 21%. For the same molecule, the “Population Healthy Nuclei (%)” value [12] was 72%, the “Population Hoechst High Intensity Objects (%)” value [12] was 8% and the “Population Membrane Permeable-Phenotype (%)” value [12] was 25%. For the same molecule, the “Population Mitochondria Different-Phenotype (%)” value [12] was 52%, the “Population Mitotic Cells (%)” value [12] was 50% and the “Population Normal (%)” value [12] was 91%. For the same molecule, the “Population Pyknosed Nuclei (%)” value [12] was 6%, the “Population Tubulin-Different-Phenotype (%)” value [12] was 95% and the “Total Cell Count” value [12] was 72.
